Test results as given in ChEMBL document CHEMBL1125535, “Benzothiazole hydroxy ureas as inhibitors of 5-lipoxygenase: use of the hydroxyurea moiety as a replacement for hydroxamic acid” (J Med Chem, 1992).

Legend:
[1] = target: T1, Polyunsaturated fatty acid 5-lipoxygenase (Homo sapiens, UniProt P09917); assay: In vitro inhibition of ionophore stimulated LTB4 release from human peripheral blood leukocytes.; type: functional
T1 sequence (P09917 whole entry): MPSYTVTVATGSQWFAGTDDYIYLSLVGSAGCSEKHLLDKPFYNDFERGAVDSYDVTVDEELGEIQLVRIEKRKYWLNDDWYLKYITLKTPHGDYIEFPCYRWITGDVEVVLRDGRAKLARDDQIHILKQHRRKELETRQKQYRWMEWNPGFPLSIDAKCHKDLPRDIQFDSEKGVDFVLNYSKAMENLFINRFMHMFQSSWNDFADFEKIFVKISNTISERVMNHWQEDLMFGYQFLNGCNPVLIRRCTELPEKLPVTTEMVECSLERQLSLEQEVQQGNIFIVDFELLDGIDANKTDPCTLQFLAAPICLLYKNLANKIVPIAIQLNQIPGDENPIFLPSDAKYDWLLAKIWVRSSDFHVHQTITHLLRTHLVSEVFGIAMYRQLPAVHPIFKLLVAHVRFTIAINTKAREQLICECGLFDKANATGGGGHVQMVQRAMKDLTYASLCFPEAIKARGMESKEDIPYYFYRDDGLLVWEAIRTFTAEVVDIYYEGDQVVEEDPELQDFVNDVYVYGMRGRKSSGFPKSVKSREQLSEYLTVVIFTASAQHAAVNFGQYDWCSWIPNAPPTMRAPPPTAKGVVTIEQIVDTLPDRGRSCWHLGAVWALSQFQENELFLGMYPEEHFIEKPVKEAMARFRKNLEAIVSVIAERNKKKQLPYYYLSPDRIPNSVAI
Summary of the method: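 Leukocytes from pooled human venous blood were isolated by plasmagel sedimentation and erythrocyte lysis, then set to 1×10^6 cells/mL in modified Eagle MEM. Cells were preincubated 5 min at 37 °C with DMSO vehicle or compound, then stimulated 5 min at 37 °C with A23187 (5 µL of 0.1 mM). Reaction stopped on ice with cold Ca-free PBS; supernatant LTB4 measured by [3H]RIA.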

Mus musculus [2] = assay: In vivo 5-Lipoxygenase inhibitory activity by using mouse zymosan peritonitis model; inactive; type: functional, organism-based
Summary of the method: (§1)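 CD-1 mice (18–25 g) received compound orally in 0.5% methyl cellulose, then 3 mg zymosan-A in 0.5 mL 0.9% saline ip 1 h later. Samples were held on ice ≥30 min and spun at 28000g for 15 min at 4 °C. Supernatants were dried under nitrogen and stored at −70 °C. LTC4 measured by [3H]RIA on a 1:20 dilution.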

[3] = target: T1, Polyunsaturated fatty acid 5-lipoxygenase; assay: In vitro effective concentration required to inhibit ionophore stimulated-human peripheral blood leukocytes; inactive; type: functional
Mus musculus [4] = assay: In vivo 5-Lipoxygenase inhibitory activity by using mouse zymosan peritonitis model; type: functional, organism-based; summary of the method: as §1

| Compound | EC50 [1] | EC50 (Mus musculus [2]) | EC50 [3] | EC50 (Mus musculus [4]) |
| --- | --- | --- | --- | --- |
| CC(C)c1ccc2nc(SCCNC(=O)N(C)O)sc2c1 | 160 nM | Not Active | – | – |
| CN(O)C(=O)CCSc1nc2ccccc2s1 | 39 nM | – | – | – |
| CC(C)N(O)C(=O)NCCCSc1nc2ccccc2s1 | 70 nM | Not Active | – | – |
| CNC(=O)NCCSc1nc2ccccc2s1 | – | Not Active | Not Active | – |
| CNC(=O)CCSc1nc2ccccc2s1 | – | – | Not Active | – |
| CCOc1ccc2nc(SCCNC(=O)N(O)C(C)C)sc2c1 | 390 nM | Not Active | – | – |
| CONC(=O)NCCSc1nc2ccccc2s1 | – | Not Active | Not Active | – |
| CN(O)C(=O)NCCSc1nc2cccc(Cl)c2s1 | 530 nM | Not Active | – | – |
| CN(O)C(=O)NCCSc1nc2cc(Cl)ccc2s1 | 20 nM | – | – | 23.1 mg/kg |
| CN(O)C(=O)NCCSc1nc2ccccc2s1 | 90 nM | – | – | 41 mg/kg |
| NC1=NN(c2cccc(C(F)(F)F)c2)CC1 [BW-755C] | – | – | – | 8.5 mg/kg |
| COc1ccc(-n2nc(CCC(=O)N(C)O)cc2-c2ccc(Cl)cc2)cc1 [TEPOXALIN] | 70 nM | – | – | 44.5 mg/kg |

The next lines start with the values.

| EC50 [1] | EC50 (Mus musculus [2]) | EC50 [3] | EC50 (Mus musculus [4]) | Compound |
| --- | --- | --- | --- | --- |
| 24500 nM | Not Active | – | – | O=C(NO)NCCSc1nc2cc(Cl)ccc2s1 |
| 70 nM | – | – | – | CN(O)C(=O)CSc1nc2ccccc2s1 |
| 130 nM | – | – | – | CN(O)C(=O)/C=C/Sc1nc2ccccc2s1 |
| – | Not Active | Not Active | – | CON(C)C(=O)NCCSc1nc2ccccc2s1 |
| 1070 nM | – | – | 65.9 mg/kg | CN(O)C(=O)NCSc1nc2ccccc2s1 |
| 70 nM | Not Active | – | – | CC(C)N(O)C(=O)NCCSc1nc2cc(Cl)ccc2s1 |
| 20 nM | – | – | – | CN(O)C(=O)CCSc1nc2cc(Cl)ccc2s1 |
| 130 nM | Not Active | – | – | CC(C)N(O)C(=O)NCCSc1nc2ccccc2s1 |
| 5200 nM | Not Active | – | – | O=C(NO)NCCSc1nc2ccccc2s1 |
| 3200 nM | Not Active | – | – | CN(O)C(=O)NCCSc1nc2cc(C(F)(F)F)ccc2s1 |
| 110 nM | Not Active | – | – | CCOc1ccc2nc(SCCNC(=O)N(C)O)sc2c1 |
| 45 nM | – | – | 23 mg/kg | CN(O)C(=O)NCCCSc1nc2ccccc2s1 |
| – | – | – | 1.6 mg/kg | CC(c1cc2ccccc2s1)N(O)C(N)=O (stereo not drawn) [ZILEUTON] |
